Results published in ChEMBL document CHEMBL1143718, “Synthesis and structure-activity relationships study of novel anti-tumor carbamate anhydrovinblastine analogues” (Bioorg Med Chem, 2007).

How the values were obtained:
[1] = system: HeLa; experiment: Cytotoxicity against human HeLa cells after 72 hrs by SRB assay; format: functional, cell-based
How it was run: (§1)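 Ditartrate salts tested. ATCC A549 or HeLa cells seeded at 6000 cells/well and attached overnight, then treated in triplicate with graded concentrations, 37 °C, 72 h. Fixed with 10% TCA at 4 °C for 60 min, stained with 0.4% SRB, bound dye dissolved in Tris, A515 read. IC50 by Logit method, mean of three independent tests.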

[2] = system: A549; experiment: Cytotoxicity against human A549 cells after 72 hrs by SRB assay; format: functional, cell-based; conditions: A549, 72 h; how it was run: as §1
[3] = system: A549; experiment: Antitumor activity in nude BALB/c mouse bearing A549 cell xenografts assessed as relative tumor volume at 3 mg/kg, iv; format: functional, Homo sapiens
How it was run: (§2)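 Female 7-week-old SPF BALB/cA-nude mice (18-22 g), 2.5 × 10^6 A549 cells implanted s.c. in axilla. Dosing at tumor volume 100-300 mm3, single i.v. dose on day 1. Tumor volume and body weight measured three times a week. Relative tumor volume and body weight reported initial/end. Groups of 6 treated, 12 controls. Means ± SD.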

[4] = system: Mus musculus; experiment: Effect on Body weight in nude BALB/c mouse bearing A549 cell xenografts at 1.5 mg/kg, iv; format: functional; how it was run: as §2
[5] = system: A549; experiment: Antitumor activity in nude BALB/c mouse bearing A549 cell xenografts assessed as tumor growth inhibition at 6 mg/kg, iv after 12 days; format: functional, Homo sapiens; conditions: A549, 288 h
How it was run: (§3)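 A549 s.c. axillary xenografts (2.5 × 10^6 cells) in female 7-week-old SPF BALB/cA-nude mice. Single i.v. dose on day 1 once tumors reached 100-300 mm3. Inhibition = (control mean relative tumor volume − treated)/control × 100%, on day 12 after dosing. Groups of 6, controls 12. Significance by Student's t test.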

[6] = system: A549; experiment: Antitumor activity in nude BALB/c mouse bearing A549 cell xenografts assessed as tumor growth inhibition at 1.5 mg/kg, iv after 12 days; format: functional, Homo sapiens; conditions: A549, 288 h; how it was run: as §3
[7] = system: Mus musculus; experiment: Effect on Body weight in nude BALB/c mouse bearing A549 cell xenografts at 3 mg/kg, iv; format: functional; how it was run: as §2
[8] = system: A549; experiment: Antitumor activity in nude BALB/c mouse bearing A549 cell xenografts assessed as relative tumor volume at 6 mg/kg, iv; format: functional, Homo sapiens; how it was run: as §2
[9] = system: A549; experiment: Antitumor activity in nude BALB/c mouse bearing A549 cell xenografts assessed as relative tumor volume at 1.5 mg/kg, iv; format: functional, Homo sapiens; how it was run: as §2
[10] = system: A549; experiment: Antitumor activity in nude BALB/c mouse bearing A549 cell xenografts assessed as tumor growth inhibition at 3 mg/kg, iv after 12 days; format: functional, Homo sapiens; conditions: A549, 288 h; how it was run: as §3
[11] = system: Mus musculus; experiment: Effect on Body weight in nude BALB/c mouse bearing A549 cell xenografts at 6 mg/kg, iv; format: functional; how it was run: as §2
[12] = system: A549; experiment: Antitumor activity in nude BALB/c mouse bearing A549 cell xenografts assessed as tumor growth inhibition at 10 mg/kg, iv after 12 days; format: functional, Homo sapiens; conditions: A549, 288 h
How it was run: (§4)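 Female 7-week-old SPF BALB/cA nude mice (18-22 g) received 2.5 × 10^6 A549 cells subcutaneously in the axilla. Once tumors reached 100-300 mm3, they were dosed iv at 10 mg/kg on days 1 and 4 (6 mice; 12 controls). Tumor volume and body weight were measured three times weekly. Inhibition was computed from mean relative tumor volume versus control on day 12 after dosing. Means ± SD, Student's t test.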

[13] = system: Mus musculus; experiment: Effect on Body weight in nude BALB/c mouse bearing A549 cell xenografts at 10 mg/kg, iv; format: functional; how it was run: as §4
[14] = system: A549; experiment: Antitumor activity in nude BALB/c mouse bearing A549 cell xenografts assessed as relative tumor volume at 10 mg/kg, iv; format: functional, Homo sapiens; how it was run: as §4

Row | SMILES | IC50 [1] | IC50 [2] | also measured
1 | CCC1=C[C@@H]2CN(CCc3c([nH]c4ccccc34)[C@@](C(=O)OC)(c3cc4c(cc3OC)N(C)[C@H]3[C@](O)(CNC(=O)OCc5ccc([N+](=O)[O-])cc5)[C@H](OC(C)=O)[C@]5(CC)C=CCN6CC[C@]43[C@@H]65)C2)C1 | 10 nM | 38 nM | 
2 | CCCCCOC(=O)NC[C@]1(O)[C@H](OC(C)=O)[C@]2(CC)C=CCN3CC[C@@]4(c5cc([C@@]6(C(=O)OC)C[C@@H]7C=C(CC)CN(CCc8c6[nH]c6ccccc86)C7)c(OC)cc5N(C)[C@@H]14)[C@@H]32 | 184 nM | 426 nM | 
3 | CCOC(=O)NC[C@]1(O)[C@H](OC(C)=O)[C@]2(CC)C=CCN3CC[C@@]4(c5cc([C@@]6(C(=O)OC)C[C@@H]7C=C(CC)CN(CCc8c6[nH]c6ccccc86)C7)c(OC)cc5N(C)[C@@H]14)[C@@H]32 | 16 nM | 51 nM | 
4 | CCC1=C[C@@H]2CN(CCc3c([nH]c4ccccc34)[C@@](C(=O)OC)(c3cc4c(cc3OC)N(C)[C@H]3[C@](O)(CNC(=O)OC(C)(C)C)[C@H](OC(C)=O)[C@]5(CC)C=CCN6CC[C@]43[C@@H]65)C2)C1 | 96 nM | 604 nM | 
5 | CCC1=C[C@@H]2CN(CCc3c([nH]c4ccccc34)[C@@](C(=O)OC)(c3cc4c(cc3OC)N(C)[C@H]3[C@](O)(CNC(=O)OCc5ccc6c(c5)OCO6)[C@H](OC(C)=O)[C@]5(CC)C=CCN6CC[C@]43[C@@H]65)C2)C1 | 17 nM | 75 nM | 
6 | CCC1=C[C@@H]2CN(CCc3c([nH]c4ccccc34)[C@@](C(=O)OC)(c3cc4c(cc3OC)N(C)[C@H]3[C@](O)(CNC(=O)OC5CCC5)[C@H](OC(C)=O)[C@]5(CC)C=CCN6CC[C@]43[C@@H]65)C2)C1 | 23 nM | 121 nM | 
7 | CCC1=C[C@@H]2CN(CCc3c([nH]c4ccccc34)[C@@](C(=O)OC)(c3cc4c(cc3OC)N(C)[C@H]3[C@](O)(CNC(=O)OC5CCCCC5)[C@H](OC(C)=O)[C@]5(CC)C=CCN6CC[C@]43[C@@H]65)C2)C1 | 250 nM | 381 nM | 
8 | CCC1=C[C@@H]2CN(CCc3c([nH]c4ccccc34)[C@@](C(=O)OC)(c3cc4c(cc3OC)N(C)[C@H]3[C@](O)(CNC(=O)OCc5cccc(Cl)c5)[C@H](OC(C)=O)[C@]5(CC)C=CCN6CC[C@]43[C@@H]65)C2)C1 | 39 nM | 203 nM | 
9 | CCC1=C[C@@H]2CN(CCc3c([nH]c4ccccc34)[C@@](C(=O)OC)(c3cc4c(cc3OC)N(C)[C@H]3[C@](O)(CNC(=O)OC(C)C)[C@H](OC(C)=O)[C@]5(CC)C=CCN6CC[C@]43[C@@H]65)C2)C1 | 27 nM | 162 nM | 
10 | CCC1=C[C@@H]2CN(CCc3c([nH]c4ccccc34)[C@@](C(=O)OC)(c3cc4c(cc3OC)N(C)[C@H]3[C@](O)(CNC(=O)OCCOC)[C@H](OC(C)=O)[C@]5(CC)C=CCN6CC[C@]43[C@@H]65)C2)C1 | 14 nM | 65 nM | 
11 | CCC1=C[C@@H]2CN(CCc3c([nH]c4ccccc34)[C@@](C(=O)OC)(c3cc4c(cc3OC)N(C)[C@H]3[C@](O)(CNC(=O)OCC5CC5)[C@H](OC(C)=O)[C@]5(CC)C=CCN6CC[C@]43[C@@H]65)C2)C1 | 13 nM | 61 nM | 
12 | CCC1=C[C@@H]2CN(CCc3c([nH]c4ccccc34)[C@@](C(=O)OC)(c3cc4c(cc3OC)N(C)[C@H]3[C@](O)(CNC(=O)OCc5ccc(Cl)cc5)[C@H](OC(C)=O)[C@]5(CC)C=CCN6CC[C@]43[C@@H]65)C2)C1 | 6 nM | 89 nM | 
13 | CCC1=C[C@@H]2CN(CCc3c([nH]c4ccccc34)[C@@](C(=O)OC)(c3cc4c(cc3OC)N(C)[C@H]3[C@](O)(CNC(=O)OCCBr)[C@H](OC(C)=O)[C@]5(CC)C=CCN6CC[C@]43[C@@H]65)C2)C1 | 30 nM | 131 nM | 
14 | CCC1=C[C@@H]2CN(CCc3c([nH]c4ccccc34)[C@@](C(=O)OC)(c3cc4c(cc3OC)N(C)[C@H]3[C@](O)(CNC(=O)OCc5ccccc5)[C@H](OC(C)=O)[C@]5(CC)C=CCN6CC[C@]43[C@@H]65)C2)C1 | 54 nM | 57 nM | 
15 | CCC1=C[C@@H]2CN(CCc3c([nH]c4ccccc34)[C@@](C(=O)OC)(c3cc4c(cc3OC)N(C)[C@H]3[C@](O)(CNC(=O)OCc5ccc(OC)cc5)[C@H](OC(C)=O)[C@]5(CC)C=CCN6CC[C@]43[C@@H]65)C2)C1 | 8 nM | 67 nM | 
16 | CCC1=C[C@@H]2CN(CCc3c([nH]c4ccccc34)[C@@](C(=O)OC)(c3cc4c(cc3OC)N(C)[C@H]3[C@](O)(CNC(=O)Oc5ccccc5OC)[C@H](OC(C)=O)[C@]5(CC)C=CCN6CC[C@]43[C@@H]65)C2)C1 | 148 nM | 609 nM | 
17 | CCC1=C[C@@H]2CN(CCc3c([nH]c4ccccc34)[C@@](C(=O)OC)(c3cc4c(cc3OC)N(C)[C@H]3[C@](O)(CNC(=O)OC)[C@H](OC(C)=O)[C@]5(CC)C=CCN6CC[C@]43[C@@H]65)C2)C1 | 9 nM | 38 nM | Activity [3]: 6.96; Activity [4]: 21.3 g; inhibition in vivo at 6 mg/kg [5]: 68.5%; inhibition in vivo at 1.5 mg/kg [6]: 26%; Activity [7]: 20.4 g; Activity [8]: 3.48; Activity [9]: 8.18; inhibition in vivo at 3 mg/kg [10]: 37.1%; Activity [11]: 18.8 g
18 | CCC1=C[C@@H]2CN(CCc3c([nH]c4ccccc34)[C@@](C(=O)OC)(c3cc4c(cc3OC)N(C)[C@H]3[C@](O)(CNC(=O)Oc5ccccc5)[C@H](OC(C)=O)[C@]5(CC)C=CCN6CC[C@]43[C@@H]65)C2)C1 | 199 nM | 110 nM | 
19 | CCC1=C[C@@H]2CN(CCc3c([nH]c4ccccc34)[C@@](C(=O)OC)(c3cc4c(cc3OC)N(C)[C@H]3[C@](O)(CNC(=O)OCc5ccccc5OC)[C@H](OC(C)=O)[C@]5(CC)C=CCN6CC[C@]43[C@@H]65)C2)C1 | 69 nM | 200 nM | 
20 | CCC1=C[C@@H]2CN(CCc3c([nH]c4ccccc34)[C@@](C(=O)OC)(c3cc4c(cc3OC)N(C)[C@H]3[C@](O)(CNC(=O)OCC(C)C)[C@H](OC(C)=O)[C@]5(CC)C=CCN6CC[C@]43[C@@H]65)C2)C1 | 67 nM | 66 nM | 
21 | CCC1=C[C@@H]2CN(CCc3c([nH]c4ccccc34)[C@@](C(=O)OC)(c3cc4c(cc3OC)N(C)[C@H]3[C@](O)(CNC(=O)Oc5ccc(OC)cc5)[C@H](OC(C)=O)[C@]5(CC)C=CCN6CC[C@]43[C@@H]65)C2)C1 | 49 nM | 365 nM | 
22 | CCC1=C[C@@H]2CN(CCc3c([nH]c4ccccc34)[C@@](C(=O)OC)(c3cc4c(cc3OC)N(C)[C@H]3[C@](O)(CNC(=O)OCc5ccccc5[N+](=O)[O-])[C@H](OC(C)=O)[C@]5(CC)C=CCN6CC[C@]43[C@@H]65)C2)C1 | 66 nM | 61 nM | 
23 | CCC1=C[C@@H]2CN(CCc3c([nH]c4ccccc34)[C@@](C(=O)OC)(c3cc4c(cc3OC)N(C)[C@H]3[C@](O)(CNC(=O)OC5CCCC5)[C@H](OC(C)=O)[C@]5(CC)C=CCN6CC[C@]43[C@@H]65)C2)C1 | 132 nM | 177 nM | 
24 | CCC1=C[C@@H]2CN(C1)Cc1c([nH]c3ccccc13)[C@@](C(=O)OC)(c1cc3c(cc1OC)N(C)[C@H]1[C@@](O)(C(=O)OC)[C@H](OC(C)=O)[C@]4(CC)C=CCN5CC[C@]31[C@@H]54)C2 [VINORELBINE] | 26 nM | 49 nM | inhibition in vivo at 10 mg/kg [12]: 75.9%; Activity [13]: 16.4 g; Activity [14]: 2.66
